The text below walks through data of paper PMC3032084 (Nature chemical biology, 2009).

Assay [1] concerns adenylyl cyclases. The assay is described as follows: Co-localization of ligand with BODIPY-Fsk labeled adenylyl cyclases. The assay is classed as cell-based. To be noted: cells transiently transfected with PTHR. Put shortly: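 HEK293 cells transiently transfected with PTHR. Cellular adenylyl cyclases labeled with BODIPY-labeled forskolin, which labels all cells. A TMR-labeled test peptide ligand marks only the PTHR-expressing cells. After ligand binding, the distribution of the BODIPY-Fsk signal is compared with the ligand signal (internalized punctae vs diffuse) by live-cell fluorescence imaging.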

In assay [2] the test system is GFP-N-PTHR. The assay is described as follows: Live cell confocal co-localization of ligand with GFP-N-PTHR. The assay is classed as cell-based. The settings on record: TMR-labeled ligand, after washout.
Assay [3] concerns Gαs-GFP. The assay is described as follows: Live cell confocal co-localization of ligand with Gαs-GFP. Type of assay: cell-based. To be noted: TMR-labeled ligand, after washout.
In assay [4] the target is T1, PTHR (GFP-N-PTHR) (Homo sapiens, UniProt Q03431).
T1 sequence (Q03431 27-593): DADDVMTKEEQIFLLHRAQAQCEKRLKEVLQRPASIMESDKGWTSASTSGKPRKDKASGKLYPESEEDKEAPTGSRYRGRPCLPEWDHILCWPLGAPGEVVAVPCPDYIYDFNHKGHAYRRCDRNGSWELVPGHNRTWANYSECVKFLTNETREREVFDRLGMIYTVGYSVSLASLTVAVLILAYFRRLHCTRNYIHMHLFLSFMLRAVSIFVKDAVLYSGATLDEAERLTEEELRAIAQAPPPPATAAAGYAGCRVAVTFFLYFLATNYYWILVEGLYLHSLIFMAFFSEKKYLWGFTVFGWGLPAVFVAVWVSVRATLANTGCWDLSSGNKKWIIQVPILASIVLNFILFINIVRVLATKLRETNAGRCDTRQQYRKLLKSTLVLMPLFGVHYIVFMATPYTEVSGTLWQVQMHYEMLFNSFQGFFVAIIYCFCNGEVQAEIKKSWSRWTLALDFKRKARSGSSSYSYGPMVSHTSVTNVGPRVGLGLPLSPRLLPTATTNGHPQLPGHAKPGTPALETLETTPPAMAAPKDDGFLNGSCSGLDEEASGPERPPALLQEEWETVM
The assay is classed as binding. To be noted: for ligand dissociation after washout: GFP fluorescence recovery after rapid removal of ligand; for decrease in GFP emission: saturating concentration (15 μM), hormone binding to receptor.

The target in assay [5] is PTHR variant that lacks the N domain and is tagged extracellularly with GFP. The assay is described as follows: FRET or BRET.
The target of assay [6] is PTHR N-terminally tagged with green fluorescent protein (UniProt Q03431). The assay is described as follows: FRET or BRET. (Bioluminescence resonance energy transfer reports proximity on the nanometre scale.)
Assay [7] concerns PTHR. The settings on record: membranes, ref [6]; cited from earlier work.
Assay [8] has as its system Rab7-GFP. The assay is described as follows: Co-localization of ligand with Rab7-GFP late endosomes. Type of assay: cell-based. The settings on record: even after 30 min of incubation.
Assay [9] deals with early endosomal antigen 1 (EEA-1). The assay is described as follows: Co-localization of ligand with GFP-tagged EEA-1. Type of assay: cell-based. To be noted: data not shown.
For assay [10], the system named is Rab5-GFP. The assay is described as follows: Co-localization of ligand with Rab5-GFP early endosomes. Type of assay: cell-based. The settings on record: Rab5-GFP-transfected cells. A digest of the protocol:
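Live HEK293 cells transfected with Rab5-GFP were imaged at room temperature 48 h post-transfection by spinning-disc confocal microscopy. Cells were washed with HEPES buffer containing 0.1% BSA. TMR-labelled ligand was added and removed by perfusion. Z-stacks were taken at 0.3-μm steps. Co-localization was scored by Pearson's correlation coefficient.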

Assay [11] has as its target T2, PTHR co-expressed with DN-Gs (Homo sapiens, UniProt Q03431).
T2 sequence (Q03431 27-593): T1 sequence (Q03431 27-593)
The assay is described as follows: Ligand dissociation by FRET with co-expressed dominant-negative Gαs. Type of assay: binding. To be noted: co-expression of DN-Gs.

For assay [12], the target named is YFP-labeled PTHR (UniProt Q03431). The assay is described as follows: FRET or BRET.
Assay [13] concerns the target T3, PTHR (PTHR-CFP/YFP) (Homo sapiens, UniProt Q03431).
T3 sequence (Q03431 27-462 limits assumed): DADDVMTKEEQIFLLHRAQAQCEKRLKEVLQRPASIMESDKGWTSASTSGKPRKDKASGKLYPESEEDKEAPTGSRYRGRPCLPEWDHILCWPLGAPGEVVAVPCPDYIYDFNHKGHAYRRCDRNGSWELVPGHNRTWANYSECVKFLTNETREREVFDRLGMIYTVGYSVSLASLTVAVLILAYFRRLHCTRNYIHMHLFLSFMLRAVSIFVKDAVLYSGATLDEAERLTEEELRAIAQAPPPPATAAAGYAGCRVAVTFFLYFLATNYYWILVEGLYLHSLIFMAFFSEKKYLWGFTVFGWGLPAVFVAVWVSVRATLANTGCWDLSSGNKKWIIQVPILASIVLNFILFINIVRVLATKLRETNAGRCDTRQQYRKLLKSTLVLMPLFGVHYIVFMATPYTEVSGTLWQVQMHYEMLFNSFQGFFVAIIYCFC
The assay is described as follows: PTHR activation/deactivation by intramolecular FRET. Type of assay: cell-based. To be noted: PTHR-CFP/YFP FRET after washout.

In assay [14] the test system is cAMP via PTHR in HEK293 cells. The assay is described as follows: cAMP accumulation/degradation by FRET sensor Epac-CFP/YFP. The assay is classed as cell-based. The settings on record: PTHrP1–36 100 nM, PTH1–34 text 1−10 nM. (cAMP levels reflect the balance of adenylyl cyclase and phosphodiesterase activity.)

“Also recorded” adds a separate entry of the source.

Consider PTHrP1–36-TMR: TMR-labeled PTHrP1–36, for which the “BODIPY-Fsk (adenylyl cyclase) distribution/co-localization with ligand” value in assay [1] is “the labeled forskolin remained diffuse”. Further, the “co-localization with GFP-N-PTHR” value in [2] is recorded as “did not co-localize with either GFP-N-PTHR or Gαs-GFP; also recorded: alone is detected as small puntae at internalized sites”. Besides, in assay [3], the “co-localization with Gαs-GFP” value is on record as “did not co-localize with either GFP-N-PTHR or Gαs-GFP; also recorded: only ligand-containing vesicles are observed”. For the same substance, in assay [4], the “ligand dissociation after washout” value is “complete dissociation of the ligand from the receptor” and the “decrease in GFP emission” value is listed as ~ 20%.

Substance “M-PTH(1-14) labelled with tetramethylrhodamine (peptide)” came in with a tau, dissociation (single step) in assay [5] of 15.8 s.

With “PTH(1-34) tagged at Lys13 with tetramethylrhodamine (peptide)”, in [6], the koff, fast step (intercept) is 0.46 s⁻¹; the tau fast, dissociation (turn off) was determined as 1.5 s; the tau slow, association (switch on) is 1.15 s.

Turning to ^125I-PTH1–34: radioligand of PTH1–34, the “stability of radioligand binding with GTPγS” value in assay [7] is “remains mostly stable in the presence of GTPγS”.

For “^125I-PTHrP1–36: radioligand of PTHrP1–36”, the “stability of radioligand binding with GTPγS” value in [7] is on record as “mostly destabilized by GTPγS”.

On to “PTH1–34-TMR: PTH ligand tagged at Lys13 with tetramethylrhodamine”, for which the “BODIPY-Fsk (adenylyl cyclase) distribution/co-localization with ligand” value in assay [1] was “strongly co-localized with the ligand as internalized punctae”. In addition, in assay [8], the “co-localization with Rab7-GFP” value is “No co-localization”. In addition, the “co-localization with GFP-N-PTHR” value in assay [2] was “strong co-localization with both GFP-N-PTHR and Gas-GFP; also recorded: little or no TMR fluorescence from PTH1–34-TMR was detected at the cell surface; also recorded: remained closely associated during receptor internalization”. Further, the “co-localization with EEA-1-GFP” value in assay [9] was “also co-localized with the early endosomal antigen 1 (EEA-1)”. Further, the “co-localization with Rab5-labeled endosomes” value in [10] is “all of the internalized PTH1–34-TMR co-localized with Rab5-labeled endosomes”. In addition, in [3], the “co-localization with Gαs-GFP” value was “strong co-localization with both GFP-N-PTHR and Gas-GFP; also recorded: persisted over a period of 30 min in endosomes but not at the cell surface”. In addition, in assay [4], the “ligand dissociation after washout” value is recorded as “most of the ligand remaining bound to the receptor after washout” and the “decrease in GFP emission” value is ~ 20%. Further, the “effect of DN-Gs on ligand release” value in assay [11] is “no effect”.

In assay [12], “Gs-CFP (Gαs/Gβ1/Gγ2-CFP) (from UniProt P63092 1-394; P62873 1-340; P59768 1-71) (complex; other documents disagree on this pair)” gave a tau, PTHR-Gs dissociation (turn off) after washout of PTHrP(1-36) of 48.1 s; a tau, PTHR-Gs interaction (switch on) with PTH(1-34) of 0.96 s; a tau, PTHR-Gs interaction (switch on) with PTHrP(1-36) of 1.58 s.

In the case of PTH1–84: PTH is represented by PTH1–84, the “persistence of active receptor state after ligand removal” value in [13] is reported as “stable active state that persisted well after removal of ligand”. Further, the “Epac-FRET (cAMP) signal after ligand washout” value in [14] is “remained fully stable after washout”.
